In assay [1] the target is rSERT (Rattus norvegicus, UniProt P31652). The assay can be described thus: Drug-evoked [3H]5-HT release via rSERT in rat brain synaptosomes. The following applies: for Fold more potent than methcathinone as [3H]5-HT releasing agent: SERT release. The assay is classed as biochemical.
Assay [2] deals with T1, hSERT (Homo sapiens, UniProt P31645). Description: Inhibition of hSERT-mediated [3H]5-HT uptake into human platelets. The format is cell-based.
Assay [3] has as its target T2, hNET (Homo sapiens, UniProt P23975). The assay can be described thus: Inhibition of hNET-mediated [3H]NE uptake into C6-hNET cells. The format is cell-based.
The target of assay [4] is rNET (Rattus norvegicus, UniProt Q63380). The assay can be described thus: Drug-evoked [3H]MPP+ release via rNET in rat brain synaptosomes. The assay is classed as biochemical.
The target in assay [5] is T3, rDAT (Rattus norvegicus, UniProt P23977). The assay can be described thus: Drug-evoked [3H]MPP+ release via rDAT in rat striatal synaptosomes. The format is biochemical.
The target of assay [6] is hDAT (Homo sapiens, UniProt Q01959). The assay can be described thus: Inhibition of hDAT-mediated [3H]DA uptake into HEK293-hDAT cells. The format is cell-based.
Assay [7] relates to horizontal locomotor activity. The settings on record: cited from earlier work; for Locomotor effects in vivo compared to methcathinone: ref Foley and Cozzi, 2003.
For assay [8], the system named is horizontal locomotor activity. Description: Horizontal locomotor activity during microdialysis. The following applies: rat, i.v.; methcathinone 0.3 then 1.0 mg/kg, 4-TFMAP 1.0 then 3.0 mg/kg. The format is in vivo. The method in brief: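 Horizontal activity is recorded by a photobeam ring (2.54 cm spacing) in a 43 cm cubic arena, where rats stay overnight and during microdialysis. It is binned every 20 min, from 60 min before to 120 min after two sequential i.v. injections given 60 min apart (saline vehicle, 1 mL/kg). Data are normalized to % of three pre-injection bins and compared with saline controls (n=6; drugs n=7) by two-way ANOVA with Bonferroni.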

Assay [9] concerns extracellular dopamine in nucleus accumbens. The assay can be described thus: In vivo microdialysis of nucleus accumbens, dialysate dopamine. Also on record: species or system rat. The following applies: i.v.; for Effect on extracellular dopamine in nucleus accumbens: rat, methcathinone 0.3 then 1.0 mg/kg, 4-TFMAP 1.0 then 3.0 mg/kg. Put shortly: (§1)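 Male Sprague-Dawley rats (300–350 g) under pentobarbital anaesthesia (60 mg/kg i.p.) get a jugular catheter and a nucleus accumbens guide cannula (1.6 mm lateral, 1.6 mm anterior to bregma, 6.0 mm below dura). Next morning, dialysate is collected every 20 min and assayed for DA and 5-HT by HPLC-ECD. After three stable baselines, two i.v. doses in saline (1 mL/kg) are given 60 min apart, with sampling for 120 min. Data are % of mean baseline; n=6 saline, 7 per drug; two-way ANOVA with Bonferroni.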

In assay [10] the test system is extracellular 5-HT in nucleus accumbens. Description: In vivo microdialysis of nucleus accumbens, dialysate 5-HT. The following applies: rat, i.v.; for Effect on extracellular 5-HT in nucleus accumbens: methcathinone 0.3 then 1.0 mg/kg, 4-TFMAP 1.0 then 3.0 mg/kg. Put shortly: as §1
Assay [11] deals with T1, hSERT. The settings on record: read-out: SERT [3H]5-HT uptake inhibition IC50, ref Cozzi et al., 1999; cited from earlier work.
Assay [12] addresses T3, rDAT. The settings on record: read-out: DAT [3H]DA uptake inhibition IC50, ref Cozzi et al., 1999; cited from earlier work.
Assay [13] addresses T2, hNET. The settings on record: read-out: NET [3H]NE uptake inhibition IC50, ref Cozzi et al., 1999; cited from earlier work.
The subject of assay [14] is extracellular dopamine in nucleus accumbens. The following applies: ref Baumann et al., 2012; Kehr et al. (2011); cited from earlier work.
For assay [15], the system named is extracellular 5-HT in nucleus accumbens. The following applies: ref Baumann et al., 2012; Kehr et al. (2011); cited from earlier work.
Assay [16] has as its system human SERT. The settings on record: read-out: KM as SERT substrate, racemic, ref Cozzi and Foley, 2003; cited from earlier work.
[17] abbreviates: SERT [3H]5-HT release EC50, rat brain synaptosomes, mean ±S.E.M.
Where [18] appears, read: read-out: NET [3H]MPP+ release EC50, mean ±S.E.M.

“Also recorded” adds a separate entry of the source. Like-named read-outs stand apart in the source and are kept apart here.

rNET, sequence (Q63380 1-617): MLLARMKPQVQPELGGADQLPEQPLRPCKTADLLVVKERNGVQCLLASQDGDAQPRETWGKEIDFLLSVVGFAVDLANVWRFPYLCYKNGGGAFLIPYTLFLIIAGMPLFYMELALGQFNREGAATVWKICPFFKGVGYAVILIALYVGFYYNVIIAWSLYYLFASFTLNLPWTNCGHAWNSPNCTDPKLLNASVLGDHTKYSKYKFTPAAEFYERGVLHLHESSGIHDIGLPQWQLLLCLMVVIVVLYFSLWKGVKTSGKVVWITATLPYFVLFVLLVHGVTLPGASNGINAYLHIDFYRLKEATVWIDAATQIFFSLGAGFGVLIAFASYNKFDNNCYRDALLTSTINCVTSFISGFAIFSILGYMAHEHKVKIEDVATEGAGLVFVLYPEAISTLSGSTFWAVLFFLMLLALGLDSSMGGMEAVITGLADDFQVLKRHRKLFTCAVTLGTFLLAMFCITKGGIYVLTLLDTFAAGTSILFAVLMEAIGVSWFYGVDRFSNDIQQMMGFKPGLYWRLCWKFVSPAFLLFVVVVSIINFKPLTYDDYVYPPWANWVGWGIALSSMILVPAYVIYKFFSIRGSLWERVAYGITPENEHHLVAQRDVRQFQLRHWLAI
hDAT, sequence (Q01959 whole entry): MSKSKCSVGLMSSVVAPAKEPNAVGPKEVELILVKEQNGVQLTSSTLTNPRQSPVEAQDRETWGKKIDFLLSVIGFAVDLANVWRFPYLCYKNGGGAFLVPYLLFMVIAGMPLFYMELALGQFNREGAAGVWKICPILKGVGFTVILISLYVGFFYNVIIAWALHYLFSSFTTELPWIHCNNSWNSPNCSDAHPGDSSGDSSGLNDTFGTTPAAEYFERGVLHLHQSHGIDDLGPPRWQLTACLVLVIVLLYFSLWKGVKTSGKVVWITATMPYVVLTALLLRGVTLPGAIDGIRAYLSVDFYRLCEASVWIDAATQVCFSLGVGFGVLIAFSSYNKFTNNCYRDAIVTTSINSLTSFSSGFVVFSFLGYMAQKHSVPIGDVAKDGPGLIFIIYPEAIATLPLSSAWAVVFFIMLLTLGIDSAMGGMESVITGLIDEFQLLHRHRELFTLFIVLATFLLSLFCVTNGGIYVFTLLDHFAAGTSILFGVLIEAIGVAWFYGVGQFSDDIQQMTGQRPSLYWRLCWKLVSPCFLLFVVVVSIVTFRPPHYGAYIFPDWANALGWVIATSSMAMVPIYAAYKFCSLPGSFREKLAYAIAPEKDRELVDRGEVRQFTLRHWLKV
T1 sequence (P31645 whole entry): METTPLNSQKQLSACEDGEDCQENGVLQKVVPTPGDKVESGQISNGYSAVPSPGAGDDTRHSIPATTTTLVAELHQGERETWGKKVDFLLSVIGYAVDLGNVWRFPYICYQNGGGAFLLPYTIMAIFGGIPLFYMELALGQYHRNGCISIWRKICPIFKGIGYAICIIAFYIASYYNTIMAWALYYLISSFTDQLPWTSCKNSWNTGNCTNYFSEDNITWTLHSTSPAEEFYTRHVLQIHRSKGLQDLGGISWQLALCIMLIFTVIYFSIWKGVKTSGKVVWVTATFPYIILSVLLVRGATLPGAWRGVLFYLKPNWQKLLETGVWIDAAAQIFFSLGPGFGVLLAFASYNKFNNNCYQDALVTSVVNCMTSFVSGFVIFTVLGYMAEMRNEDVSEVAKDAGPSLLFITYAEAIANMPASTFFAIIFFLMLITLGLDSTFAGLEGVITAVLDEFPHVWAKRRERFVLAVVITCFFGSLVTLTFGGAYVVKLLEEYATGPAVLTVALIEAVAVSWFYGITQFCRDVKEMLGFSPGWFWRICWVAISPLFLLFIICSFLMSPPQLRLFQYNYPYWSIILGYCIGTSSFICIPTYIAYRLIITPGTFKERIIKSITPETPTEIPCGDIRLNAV
T2 sequence (P23975 whole entry): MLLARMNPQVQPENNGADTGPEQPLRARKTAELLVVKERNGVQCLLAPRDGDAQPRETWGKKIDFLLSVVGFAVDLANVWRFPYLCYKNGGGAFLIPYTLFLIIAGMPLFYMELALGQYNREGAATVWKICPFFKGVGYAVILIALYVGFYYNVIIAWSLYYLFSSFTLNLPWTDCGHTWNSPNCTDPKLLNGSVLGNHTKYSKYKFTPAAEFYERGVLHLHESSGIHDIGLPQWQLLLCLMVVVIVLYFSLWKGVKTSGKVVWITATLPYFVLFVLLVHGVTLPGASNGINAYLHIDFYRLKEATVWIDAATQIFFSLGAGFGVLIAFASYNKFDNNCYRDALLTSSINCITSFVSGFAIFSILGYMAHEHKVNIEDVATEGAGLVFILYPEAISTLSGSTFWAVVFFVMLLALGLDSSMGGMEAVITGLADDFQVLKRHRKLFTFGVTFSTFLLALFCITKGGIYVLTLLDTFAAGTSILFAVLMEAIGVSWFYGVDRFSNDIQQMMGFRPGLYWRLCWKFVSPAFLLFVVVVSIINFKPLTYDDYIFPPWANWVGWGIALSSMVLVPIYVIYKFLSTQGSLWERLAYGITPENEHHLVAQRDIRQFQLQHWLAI
rSERT, sequence (P31652 whole entry): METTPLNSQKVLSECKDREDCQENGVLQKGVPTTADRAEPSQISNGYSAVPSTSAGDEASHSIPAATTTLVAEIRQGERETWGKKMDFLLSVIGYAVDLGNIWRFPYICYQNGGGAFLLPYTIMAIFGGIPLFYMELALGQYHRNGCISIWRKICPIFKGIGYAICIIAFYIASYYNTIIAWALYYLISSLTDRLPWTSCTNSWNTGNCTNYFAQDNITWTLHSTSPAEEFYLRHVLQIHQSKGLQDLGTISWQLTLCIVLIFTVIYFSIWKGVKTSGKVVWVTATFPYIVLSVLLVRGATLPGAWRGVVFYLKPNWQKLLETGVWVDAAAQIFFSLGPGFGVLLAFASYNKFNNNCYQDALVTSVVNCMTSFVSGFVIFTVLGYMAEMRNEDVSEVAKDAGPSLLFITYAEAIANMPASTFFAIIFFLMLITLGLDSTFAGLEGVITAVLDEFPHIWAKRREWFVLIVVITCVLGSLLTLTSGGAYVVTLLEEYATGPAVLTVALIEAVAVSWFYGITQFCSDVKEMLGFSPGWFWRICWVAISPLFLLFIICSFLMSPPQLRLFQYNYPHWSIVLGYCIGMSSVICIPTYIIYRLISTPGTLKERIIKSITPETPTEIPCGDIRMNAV
T3 sequence (P23977 whole entry): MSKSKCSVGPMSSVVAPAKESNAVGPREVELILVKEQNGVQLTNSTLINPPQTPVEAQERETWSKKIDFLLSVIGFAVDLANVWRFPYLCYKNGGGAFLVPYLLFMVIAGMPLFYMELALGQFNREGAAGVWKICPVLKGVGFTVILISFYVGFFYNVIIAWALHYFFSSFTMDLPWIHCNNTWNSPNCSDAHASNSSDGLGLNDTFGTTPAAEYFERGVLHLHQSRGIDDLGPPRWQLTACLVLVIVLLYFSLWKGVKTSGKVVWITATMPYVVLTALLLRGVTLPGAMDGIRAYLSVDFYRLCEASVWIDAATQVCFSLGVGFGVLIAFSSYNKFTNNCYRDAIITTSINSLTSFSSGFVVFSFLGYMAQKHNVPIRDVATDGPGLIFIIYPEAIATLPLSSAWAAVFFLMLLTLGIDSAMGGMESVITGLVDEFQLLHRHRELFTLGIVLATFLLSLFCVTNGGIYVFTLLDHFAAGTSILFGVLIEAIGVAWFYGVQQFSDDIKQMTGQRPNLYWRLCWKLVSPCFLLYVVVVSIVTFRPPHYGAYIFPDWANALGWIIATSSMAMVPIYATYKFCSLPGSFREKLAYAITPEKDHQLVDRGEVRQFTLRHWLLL

Turning to `CNC(C)C(=O)c1ccccc1C(F)(F)F` (centres unmarked) [2-TFMAP, 2-(methylamino)-1-(2-tri-fluoromethylphenyl)propan-1-one], the EC50 was found to be 8400 ± 800 nM in [1] (setting [17]), 2200 ± 300 nM in [4] (setting [18]) and 8000 ± 900 nM in [5]. The values for the half-maximal inhibitory concentration (IC50) in assay [2], in assay [3] and in assay [6] were 239000 ± 13000 nM, 10000 ± 3000 nM and 689000 ± 160000 nM, respectively.
On to `CNC(C)C(=O)c1cccc(Br)c1` (centres unmarked) [3-bromomethcathinone], for which the “Locomotor effects in vivo compared to methcathinone” value in assay [7] is given as “fewer locomotor effects”.
For the compound `CNC(C)C(=O)c1ccc(C(F)(F)F)cc1` (centres unmarked) [4-TFMAP, 2-(methylamino)-1-(4-trifluoromethylphenyl)propan-1-one], the half-maximal effective concentration (EC50) in [1] (EC50 for [3H]5-HT release at rSERT, rat brain synaptosomes) was determined as 186 nM; in [1] (setting [17]), 190 ± 30 nM; in [4] (read-out: EC50 for [3H]MPP+ release at rNET), 867 nM; in assay [4] (setting [18]) it was 900 ± 300 nM; in [5], 2700 ± 300 nM. For the same compound, the “Fold more potent than methcathinone as [3H]5-HT releasing agent” value in [1] was determined as 10 fold. In addition, the half-inhibitory concentration (IC50) was 4500 ± 600 nM in [2], 3000 ± 900 nM in [3] and 200000 ± 50000 nM in assay [6]. Also, the “Effect on horizontal locomotor activity” value in [8] is reported as “no effect; also recorded: nor did it stimulate locomotor activity”. Further, the “Effect on extracellular dopamine in nucleus accumbens” value in assay [9] is recorded as “no effect; also recorded: did not stimulate dopamine release”. Moreover, the “Potency on dialysate 5-HT relative to methcathinone” value in [10] (nucleus accumbens) is recorded as “approximately 1/3”. Moreover, the “Effect on extracellular 5-HT in nucleus accumbens” value in [10] is listed as “increased extracellular 5-HT; also recorded: dose-related increase in 5-HT efflux”.
In the case of `CNC(C)C(=O)c1ccc(Br)cc1` (centres unmarked) [4-bromomethcathinone], the “Locomotor effects in vivo compared to methcathinone” value in [7] was “fewer locomotor effects”.
For the compound `CNC(C)C(=O)c1ccccc1` (centres unmarked) [Methcathinone, reference compound], the EC50 is 4000 ± 1000 nM in assay [1] (read-out: SERT [3H]5-HT release EC50, rat brain synaptosomes, mean ±S.E.M.); 20 ± 3 nM in assay [4] (setting [18]); 20 ± 1 nM in assay [5] (read-out: DAT [3H]MPP+ release EC50, rat striatal synaptosomes, mean ±S.E.M.). Also, the “Potency as dopamine releasing agent relative to 5-HT releaser in vivo” value in assay [9] (rat nucleus accumbens) is on record as “about twice as potent”. The “Effect on extracellular dopamine in nucleus accumbens” value in [9] is reported as “large dose-dependent increases”. The results for the half-inhibitory concentration (IC50) in assay [11], in [12] and in assay [13] were 35000 ± 5000 nM, 360 ± 60 nM and 500 ± 100 nM, respectively. Besides, the “Effect on extracellular 5-HT in nucleus accumbens” value in assay [10] is “large dose-dependent increases”.
On to `CNC(C)C(=O)c1ccc(C)cc1` (centres unmarked) [mephedrone, 4-methylmethcathinone], for which the “Effect on DA release in nucleus accumbens” value in assay [14] was “stimulated both 5-HT and DA release”. For the same compound, the “Effect on locomotor activity” value in assay [7] (1 and 3 mg/kg, ref Baumann et al., 2012, Kehr et al. (2011)) is reported as “dose-related locomotor stimulation”. Also, the “Effect on 5-HT release in nucleus accumbens” value in assay [15] is “stimulated both 5-HT and DA release”.
As for [^3H]methcathinone, the Km in [16] is 0.244 µM.
As for `CNC(C)C(=O)c1cccc(C(F)(F)F)c1` (centres unmarked) [3-TFMAP, 2-(methylamino)-1-(3-trifluoromethylphenyl)propan-1-one], the EC50 is 380 ± 60 nM in assay [1] (setting [17]), 2700 ± 800 nM in assay [4] (setting [18]) and 610 ± 90 nM in assay [5]. Besides, the “Fold more potent than methcathinone as [3H]5-HT releasing agent” value in assay [1] turned out to be 10 fold. The half-maximal inhibitory concentration (IC50) in [2] stood at 11300 ± 400 nM; in [3], 3000 ± 800 nM; in assay [6] it was 136000 ± 8000 nM.

Broadly, the EC50 is the concentration giving half of the maximal effect. What is called IC50 is the concentration that gives 50% inhibition. Usually Km stands for the concentration of substrate that gives half-maximal velocity.

The values are drawn from article PMC3656655 (European journal of pharmacology, 2012).
